Experimental findings from ChEMBL document CHEMBL4828701, “An Integrated Strategy for the Detection, Dereplication, and Identification of DNA-Binding Biomolecules from Complex Natural Product Mixtures” (J Nat Prod, 2021) are described below.

Active and inactive are the calls of the source. The calls are words filed in the database; no cut-off is given here.

For one data set, the system named is HCC1806. In words: Antiproliferative activity against human HCC1806 assessed as cell growth inhibition after 48 hrs by SRB assay. The class given is functional. The following applies: for CC50: read-out: LC50 (the source's name). The procedure, abridged:
(§1)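 A-673 and HCC1806 cells in RPMI-1640 with 5% FBS, 37 °C, 5% CO2, used within 4 months of thaw. Cells were plated and left overnight, then exposed to compounds in DMSO (0.5% v/v final) for 48 h. SRB staining followed, with GI50 fitted by nonlinear regression, as the mean of 3 or 4 experiments ±SEM.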

For a further data set, the system named is SJRH30. The data set can be described thus: Antiproliferative activity against human SJRH30 assessed as cell growth inhibition after 48 hrs by SRB assay. The class given is functional. The procedure, abridged: (§2)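 HCC1937, HCC70 and SJCRH30 cells in RPMI-1640 with 10% FBS and 50 μg/mL gentamicin, 37 °C, 5% CO2, used within 4 months of thaw. Plated cells adhered overnight before 48 h compound exposure (DMSO 0.5% v/v final). Read-out was SRB, with GI50 by nonlinear regression from 3 or 4 experiments ±SEM.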

The next data set has as its system HCC1937. In words: Antiproliferative activity against human HCC1937 assessed as cell growth inhibition after 48 hrs by SRB assay. The class given is functional. In short, it runs like this: as §2
In the next data set the test system is HCC70. The data set can be described thus: Antiproliferative activity against human HCC70 assessed as cell growth inhibition after 48 hrs by SRB assay. The class given is functional. The following applies: for CC50: read-out: LC50 (the source's name). In short, it runs like this: as §2
The next data set has as its system MDA-MB-231. In words: Antiproliferative activity against human MDA-MB-231 assessed as cell growth inhibition after 48 hrs by SRB assay. The following applies: for CC50: read-out: LC50 (the source's name). The class given is functional. In short, it runs like this: (§3)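 MDA-MB-231 and MDA-MB-453 cells in modified IMEM with 5% FBS and 30 μg/mL gentamicin, 37 °C, 5% CO2, used within 4 months of thaw. After overnight adherence, cells had 48 h compound treatment (DMSO 0.5% v/v final). Growth was read by SRB assay, with GI50 from nonlinear regression as the mean of 3 or 4 experiments ±SEM.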

For another data set, the system named is MDA-MB-453. In words: Antiproliferative activity against human MDA-MB-453 assessed as cell growth inhibition after 48 hrs by SRB assay. The class given is functional. The procedure, abridged: as §3
For the next data set, the system named is A673. In words: Antiproliferative activity against human A673 assessed as cell growth inhibition after 48 hrs by SRB assay. The class given is functional. The following applies: for CC50: read-out: LC50 (the source's name). The procedure, abridged: as §1
For data set [1], the system named is Salmon testes DNA. The data set can be described thus: Covalent binding affinity to salmon DNA measured after 30 mins by UV based spectroscopic method. The class given is nucleic-acid assay. The following applies: Salmo salar. The procedure, abridged: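 After 30 min room-temperature incubation with salmon sperm DNA in TE/15% glycerol buffer and 100 kDa ultrafiltration, retained complexes were washed with 30% MeOH (3× 5000g, 10 °C). Ligands were then released with 95% MeOH/1% formic acid for 20 min, refiltered, dried, taken up in MeOH, and analysed by LC-PDA-MS/MS against no-DNA controls.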

Data set [2] can be described thus: Aqueous solubility of the compound. The following applies: buffer.
Data set [3] has as its system Salmon testes DNA. The data set can be described thus: Binding affinity to salmon DNA groove measured after 30 mins by UV based spectroscopic method. The class given is nucleic-acid assay. The following applies: Salmo salar. In short, it runs like this: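 Compounds (typically 5–50 μg) in 200 μL water/MeOH were added to 400 μL salmon sperm DNA stock (1 mg/mL in 10 mM Tris, 1 mM EDTA, pH 8.0, 15% glycerol) and incubated 30 min at room temperature. Samples were ultrafiltered (100 kDa, 5000g, 10 °C), and filtrate peak areas (UV 254 nm, LC-PDA-MS/MS) were compared with no-DNA buffer controls.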

In the case of `COc1ccc2cc1Oc1ccc(cc1)C[C@H]1c3cc(c(OC)cc3CCN1C)Oc1c(OC)c(OC)cc3c1[C@H](C2)N(C)CC3` [FANCHININ], the concentration for 50% growth inhibition (GI50) in the data set with HCC1806 was 5.1 µM; in the data set on SJRH30 it was 3 µM; in the data set on HCC1937, 4.2 µM; in the data set with HCC70 it was 3.4 µM; with MDA-MB-231, 5 µM; in the data set with MDA-MB-453, 3.3 µM. Further, in the data set with A673, the 50% growth inhibitory concentration (GI50) was 4 µM. The TGI came out at 8.5 µM with HCC1806; 4.3 µM in the data set with SJRH30; 10 µM in the data set on HCC1937; 5.9 µM in the data set with HCC70; 7.4 µM in the data set on MDA-MB-231; 4.8 µM with MDA-MB-453. Besides, the TGI in the data set on A673 is 6 µM. Moreover, the CC50 was determined as 15 µM in the data set on HCC1806, 11 µM in the data set on HCC70, 12 µM in the data set with MDA-MB-231 and 8.9 µM in the data set with A673.

As to `O=NN(CCCl)C(=O)NCCCl` [CARMUSTINE], in the data set on Salmon testes DNA [1], the result was Active. Besides, the solubility entry in data set [2] was “Insoluble”.

As for `Nc1c2ccccc2nc2ccccc12` [AMINACRINE], in [2], the solubility result is recorded as “Insoluble”.

Turning to `Cc1c2ccncc2c(C)c2c1[nH]c1ccccc12` [ELLIPTECINE], the solubility entry in data set [2] is listed as “Insoluble”.

Regarding `N[C@@H](Cc1ccc(N(CCCl)CCCl)cc1)C(=O)O` [MELPHALAN], the outcome in the data set on Salmon testes DNA [1] was Active. In addition, the solubility entry in data set [2] is listed as “Insoluble”.

With `COc1cc2c(cc1O)[C@@H](Cc1ccc(O)c(Oc3ccc(C[C@@H]4c5cc(OC)c(OC)cc5CCN4C)cc3)c1)N(C)CC2` [DARUISOLINE], the GI50 in the data set with HCC1806 was 17 µM; in the data set with SJRH30, 3.7 µM; with HCC1937 it was 6.9 µM; with HCC70, 8.8 µM; in the data set on MDA-MB-231, 13 µM; with MDA-MB-453 it was 9 µM. Besides, the GI50 with A673 was 9.2 µM. Moreover, the TGI with HCC1806 came to 27 µM; in the data set with SJRH30 it was 6 µM; in the data set on HCC1937 it was 11 µM; in the data set with HCC70, 13 µM; in the data set on MDA-MB-231, 19 µM; in the data set on MDA-MB-453, 14 µM. Besides, the total growth inhibition concentration (TGI) in the data set with A673 is 13 µM. Moreover, the CC50 in the data set with HCC1806 amounted to 41 µM; with HCC70, 19 µM; in the data set on MDA-MB-231, 30 µM; in the data set on A673, 19 µM.

With `CN(C)CCN(Cc1cccs1)c1ccccn1` [METHAPYRILENE], the solubility result in data set [2] is “Insoluble”.

Take `COc1ccc2cc1Oc1ccc(cc1)C[C@H]1c3c(cc4c(c3Oc3cc5c(cc3OC)CCN(C)[C@@H]5C2)OCO4)CCN1C` [CEPHARANTHINE]: the concentration for 50% growth inhibition (GI50) in the data set on HCC1806 stood at 7.2 µM; with SJRH30, 3.8 µM; in the data set on HCC1937, 6 µM; in the data set on HCC70, 5.8 µM; in the data set with MDA-MB-231, 5.3 µM; in the data set on MDA-MB-453, 5.5 µM. Also, in the data set with A673, the GI50 is 4.5 µM. In addition, the TGI in the data set with HCC1806 stood at 12 µM; in the data set with SJRH30, 5.7 µM; in the data set with HCC1937, 14 µM; in the data set with HCC70, 9.6 µM; with MDA-MB-231, 7.7 µM; in the data set on MDA-MB-453 it was 7.8 µM. Further, the total growth inhibition concentration (TGI) in the data set with A673 is 5.8 µM. In addition, the CC50 in the data set with HCC1806 came to 19 µM; in the data set on HCC70, 17 µM; in the data set with MDA-MB-231 it was 12 µM; in the data set with A673, 7.5 µM.

Turning to `NC[C@@H]1O[C@H](O[C@H]2[C@@H](O)[C@H](O[C@@H]3[C@@H](O)[C@H](N)C[C@H](N)[C@H]3O[C@H]3O[C@H](CN)[C@@H](O)[C@H](O)[C@H]3N)O[C@@H]2CO)[C@H](N)[C@@H](O)[C@@H]1O` [FRAMYCETIN], in the data set with Salmon testes DNA [3], the result was Active. Moreover, the solubility result in data set [2] is listed as “Soluble”.
